From ChEMBL document CHEMBL5055631, “Antitumor properties of novel sesquiterpene lactone analogs as NFκB inhibitors that bind to the IKKβ ubiquitin-like domain (ULD)” (Eur J Med Chem, 2021)

Assays:
Assay type in all cases: functional
CCRF-CEM = test: Anticancer activity against human CCRF-CEM cells assessed as cell growth inhibition incubated for 48 hrs by sulforhodamine B assay
RPMI-8226 = test: Anticancer activity against human RPMI-8226 cells assessed as cell growth inhibition incubated for 48 hrs by SRB method
SR = test: Anticancer activity against human SR cells assessed as cell growth inhibition incubated for 48 hrs by SRB method
How it was run: (§1)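 NCI-60 panel (DTP). Cells in RPMI 1640 with 5% FBS, 2 mM L-glutamine, seeded at 5,000–40,000 per well by doubling time and preincubated 24 h at 37 °C, 5% CO2. Time-zero plates TCA-fixed. DMSO stocks diluted in medium with gentamicin, tested at 100 μM, 10 μM, 1 μM, 0.1 μM and 10 nM for 48 h. Cells fixed with cold TCA, stained with SRB, absorbance read at 515 nm.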

A549 = test: Anticancer activity against human A549 cells assessed as cell growth inhibition incubated for 48 hrs by SRB method; how it was run: as §1
HOP-62 = test: Anticancer activity against human HOP-62 cells assessed as cell growth inhibition incubated for 48 hrs by SRB method; how it was run: as §1
MOLT-4 = test: Anticancer activity against human MOLT-4 assessed as cell growth inhibition incubated for 48 hrs by SRB method
HOP-92 = test: Anticancer activity against human HOP-92 cells assessed as cell growth inhibition incubated for 48 hrs by SRB method
K562 = test: Anticancer activity against human K562 cells assessed as cell growth inhibition incubated for 48 hrs by SRB method
HL-60(TB) = test: Anticancer activity against human HL-60(TB) cells assessed as cell growth inhibition incubated for 48 hrs by SRB method
NCI-H23 = test: Anticancer activity against human NCI-H23 cells assessed as cell growth inhibition incubated for 48 hrs by SRB method; how it was run: as §1
NCI-H460 = test: Anticancer activity against human NCI-H460 cells assessed as cell growth inhibition incubated for 48 hrs by SRB method; how it was run: as §1
NCI-H522 = test: Anticancer activity against human NCI-H522 cells assessed as cell growth inhibition incubated for 48 hrs by SRB method
COLO 205 = test: Anticancer activity against human COLO 205 cells assessed as cell growth inhibition incubated for 48 hrs by SRB method
HCC 2998 = test: Anticancer activity against human HCC 2998 cells assessed as cell growth inhibition incubated for 48 hrs by SRB method; how it was run: as §1
HCT-116 = test: Anticancer activity against human HCT-116 cells assessed as cell growth inhibition incubated for 48 hrs by SRB method; how it was run: as §1
HCT-15 = test: Anticancer activity against human HCT-15 cells assessed as cell growth inhibition incubated for 48 hrs by SRB method; how it was run: as §1
HT-29 = test: Anticancer activity against human HT29 cells assessed as cell growth inhibition incubated for 48 hrs by SRB method; how it was run: as §1
SW-620 = test: Anticancer activity against human SW-620 cells assessed as cell growth inhibition incubated for 48 hrs by SRB method
SF-295 = test: Anticancer activity against human SF-295 cells assessed as cell growth inhibition incubated for 48 hrs by SRB method; how it was run: as §1
SF-539 = test: Anticancer activity against human SF-539 cells assessed as cell growth inhibition incubated for 48 hrs by SRB method
SNB-19 = test: Anticancer activity against human SNB-19 cells assessed as cell growth inhibition incubated for 48 hrs by SRB method; how it was run: as §1
LOX IMVI = test: Anticancer activity against human LOX IMVI cells assessed as cell growth inhibition incubated for 48 hrs by SRB method
Malme-3M = test: Anticancer activity against human MALME-3M cells assessed as cell growth inhibition incubated for 48 hrs by SRB method
MDA-MB-435 = test: Anticancer activity against human MDA-MB-435 cells assessed as cell growth inhibition incubated for 48 hrs by SRB method; how it was run: as §1
SK-MEL-28 = test: Anticancer activity against human SK-MEL-28 cells assessed as cell growth inhibition incubated for 48 hrs by SRB method; how it was run: as §1
UACC-257 = test: Anticancer activity against human UACC-257 assessed as cell growth inhibition incubated for 48 hrs by SRB method
How it was run: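 NCI-60 panel, SRB assay. Cells grown in RPMI 1640 with 5% FBS and 2 mM L-glutamine, seeded at 5,000–40,000 cells/well depending on doubling time, and preincubated 24 h at 37 °C with 5% CO2. Time-zero plates were TCA-fixed. Compounds came from DMSO stocks and were tested at 100 μM, 10 μM, 1 μM, 0.1 μM and 10 nM for 48 h. Cells were fixed with cold TCA and stained with 0.4% SRB, and the dye was solubilized in 10 mM Tris base with A515 read.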

IGROV-1 = test: Anticancer activity against human IGROV-1 cells assessed as cell growth inhibition incubated for 48 hrs by SRB method; how it was run: as §1
OVCAR-4 = test: Anticancer activity against human OVCAR-4 cells assessed as cell growth inhibition incubated for 48 hrs by SRB method
OVCAR-5 = test: Anticancer activity against human OVCAR-5 cells assessed as cell growth inhibition incubated for 48 hrs by SRB method
NCI/ADR-RES = test: Anticancer activity against human NCI/ADR-RES cells assessed as cell growth inhibition incubated for 48 hrs by SRB method; how it was run: as §1
A498 = test: Anticancer activity against human A498 cells assessed as cell growth inhibition incubated for 48 hrs by SRB method; how it was run: as §1
ACHN = test: Anticancer activity against human ACHN cells assessed as cell growth inhibition incubated for 48 hrs by SRB method; how it was run: as §1
CAKI-1 = test: Anticancer activity against human CAKI-1 cells assessed as cell growth inhibition incubated for 48 hrs by SRB method; how it was run: as §1
RXF 393 = test: Anticancer activity against human RXF 393 cells assessed as cell growth inhibition incubated for 48 hrs by SRB method; how it was run: as §1
PC-3 = test: Anticancer activity against human PC-3 cells assessed as cell growth inhibition incubated for 48 hrs by SRB method; how it was run: as §1
DU-145 = test: Anticancer activity against human DU-145 cells assessed as cell growth inhibition incubated for 48 hrs by SRB method; how it was run: as §1
MCF7 = test: Anticancer activity against human MCF7 cells assessed as cell growth inhibition incubated for 48 hrs by SRB method; how it was run: as §1
[1] = Anticancer activity against human HS 578T cells assessed as cell growth inhibition incubated for 48 hrs by SRB method
BT-549 = test: Anticancer activity against human BT-549 cells assessed as cell growth inhibition incubated for 48 hrs by SRB method; how it was run: as §1
T47D = test: Anticancer activity against human T47D cells assessed as cell growth inhibition incubated for 48 hrs by SRB method; how it was run: as §1

Row | SMILES | GI50 (CCRF-CEM) [nM] | GI50 (RPMI-8226) [nM] | GI50 (SR) [nM] | GI50 (A549) [nM] | GI50 (HOP-62) [nM] | GI50 (MOLT-4) [nM] | GI50 (HOP-92) [nM] | GI50 (K562) [nM] | GI50 (HL-60(TB)) [nM] | GI50 (NCI-H23) [nM] | GI50 (NCI-H460) [nM] | GI50 (NCI-H522) [nM] | GI50 (COLO 205) [nM] | GI50 (HCC 2998) [nM] | GI50 (HCT-116) [nM] | GI50 (HCT-15) [nM] | GI50 (HT-29) [nM] | GI50 (SW-620) [nM] | GI50 (SF-295) [nM] | GI50 (SF-539) [nM] | further results
1 | C=C1C(=O)O[C@H]2[C@H]1CC/C(COC(=O)NCc1cc(OC)cc(OC)c1)=C\CC[C@@]1(C)O[C@@H]21 | 470 | 1800 | 320 | 2580 | 3060 | 2000 | 1420 | 1570 | 1690 | 1840 | 3010 | 340 | 1350 | 1940 | 770 | 770 | 1200 | 1120 | 7780 | 1540 | GI50 (SNB-19): 5320 nM; GI50 (LOX IMVI): 540 nM; GI50 (Malme-3M): 1860 nM; GI50 (MDA-MB-435): 1990 nM; GI50 (SK-MEL-28): 1660 nM; GI50 (UACC-257): 270 nM; GI50 (IGROV-1): 1540 nM; GI50 (OVCAR-4): 2120 nM; GI50 (OVCAR-5): 1010 nM; GI50 (NCI/ADR-RES): 1820 nM; GI50 (A498): 2980 nM; GI50 (ACHN): 1700 nM; GI50 (CAKI-1): 2110 nM; GI50 (RXF 393): 1290 nM; GI50 (PC-3): 1660 nM; GI50 (DU-145): 1510 nM; GI50 (MCF7): 2720 nM; GI50 [1]: 580 nM; GI50 (BT-549): 1610 nM; GI50 (T47D): 4120 nM
2 | C=C1C(=O)O[C@H]2[C@H]1CC/C(COC(=O)NCc1ccc(OC)cc1)=C\CC[C@@]1(C)O[C@@H]21 | 260 | 260 | 300 | 2430 | 4810 | 280 | 240 | 370 | 260 | 550 | 2740 | 170 | 240 | 510 | 190 | 240 | 260 | 220 | 10800 | 320 | GI50 (SNB-19): 700 nM; GI50 (LOX IMVI): 270 nM; GI50 (Malme-3M): 200 nM; GI50 (MDA-MB-435): 420 nM; GI50 (SK-MEL-28): 1180 nM; GI50 (UACC-257): 1520 nM; GI50 (IGROV-1): 320 nM; GI50 (OVCAR-4): 290 nM; GI50 (OVCAR-5): 280 nM; GI50 (NCI/ADR-RES): 1460 nM; GI50 (A498): 1790 nM; GI50 (ACHN): 180 nM; GI50 (CAKI-1): 720 nM; GI50 (RXF 393): 270 nM; GI50 (PC-3): 350 nM; GI50 (DU-145): 160 nM; GI50 (MCF7): 1870 nM; GI50 [1]: 270 nM; GI50 (BT-549): 620 nM; GI50 (T47D): 790 nM
3 | C=C1C(=O)O[C@H]2[C@H]1CC/C(COC(=O)NCCc1ccc(OC)cc1)=C\CC[C@@]1(C)O[C@@H]21 | 1980 | 2850 | 2070 | 13200 | 12200 | 2610 | 1990 | 3080 | 2340 | 4340 | 12200 | 1820 | 1940 | 2480 | 1340 | 1740 | 2150 | 2510 | 13500 | 1790 | GI50 (SNB-19): 8650 nM; GI50 (LOX IMVI): 1380 nM; GI50 (Malme-3M): 2440 nM; GI50 (MDA-MB-435): 3530 nM; GI50 (SK-MEL-28): 8970 nM; GI50 (UACC-257): 1470 nM; GI50 (IGROV-1): 2490 nM; GI50 (OVCAR-4): 2610 nM; GI50 (OVCAR-5): 2190 nM; GI50 (NCI/ADR-RES): 2650 nM; GI50 (A498): 10000 nM; GI50 (ACHN): 1760 nM; GI50 (CAKI-1): 4520 nM; GI50 (RXF 393): 1720 nM; GI50 (PC-3): 2730 nM; GI50 (DU-145): 1760 nM; GI50 (MCF7): 8080 nM; GI50 [1]: 1890 nM; GI50 (BT-549): 2020 nM; GI50 (T47D): 13800 nM
4 | C=C1C(=O)O[C@H]2[C@H]1CC/C(COC(=O)NCc1ccccc1OC)=C\CC[C@@]1(C)O[C@@H]21 | 480 | 1770 | 670 | 3070 | 3690 | 2530 | 1490 | 820 | 1610 | 1740 | 3730 | 350 | 1750 | 1820 | 540 | 1040 | 1220 | 760 | 5020 | 1530 | GI50 (SNB-19): 1570 nM; GI50 (LOX IMVI): 1430 nM; GI50 (Malme-3M): 1890 nM; GI50 (MDA-MB-435): 1700 nM; GI50 (SK-MEL-28): 1710 nM; GI50 (UACC-257): 1350 nM; GI50 (IGROV-1): 1480 nM; GI50 (OVCAR-4): 1570 nM; GI50 (OVCAR-5): 870 nM; GI50 (NCI/ADR-RES): 2290 nM; GI50 (A498): 2260 nM; GI50 (ACHN): 1160 nM; GI50 (CAKI-1): 3230 nM; GI50 (RXF 393): 1270 nM; GI50 (PC-3): 1790 nM; GI50 (DU-145): 1680 nM; GI50 (MCF7): 3130 nM; GI50 [1]: 490 nM; GI50 (BT-549): 1470 nM; GI50 (T47D): 3400 nM
